According to ChEMBL document CHEMBL5705906 (Nat Commun, 2017):
Active and inactive are the calls of the source. The rule behind the calls is not given here.

Key:
BaF3 [1] = assay: Inhibition of EGFR-C797S/T790M/del19 mutant in mouse BaF3 cells assessed as reduction in S6 phosphorylation incubated for 6 hrs by Western blotting analysis; type: cell-based
Summary of the method: (§1)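 Ba/F3 cells carrying the stated EGFR mutant were made IL-3-independent after 1 week of 7 µM blasticidin selection. They were grown in low-glucose DMEM with 10% FBS and exposed to inhibitor for 6 h. Cells were washed in cold PBS, lysed in SDS buffer (100 mM Tris, 1% SDS, 10% glycerol) and boiled 5 min. Protein was measured by BCA, run on SDS-PAGE, transferred to PVDF, blocked in 5% BSA or milk/TBS-T, and immunoblotted.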

BaF3 [2] = assay: Inhibition of EGFR-T790M/del19 mutant in mouse BaF3 cells assessed as inhibition of EGFR phosphorylation at 10 to 1000 nM incubated for 6 hrs by Western blotting analysis; type: cell-based; conditions: dose 10-1000 nM; summary of the method: as §1
BaF3 [3] = assay: Inhibition of EGFR-C797S/T790M/L858R mutant in mouse BaF3 cells assessed as inhibition of EGFR phosphorylation at 10 to 1000 nM incubated for 6 hrs by Western blotting analysis; type: cell-based; conditions: dose 10-1000 nM
Summary of the method: (§2)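 Ba/F3 cells expressing EGFR-L858R-series mutants treated with inhibitors for 6 h. SDS lysates quantified by BCA, run on SDS-PAGE and blotted to PVDF. Probed for phospho-EGFR (Tyr1068), total EGFR and downstream phospho-proteins.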

A549 = assay: Anticancer activity against human A549 cells assessed as reduction in cell viability at IC50 concentration incubated for 72 hrs by CellTiter-Glo assay; type: functional, cell-based
Summary of the method: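 Three-day CellTiter-Glo viability assay. Cells exposed to compound across a 10-dose range of 0.3 nM to 10 µM for 72 h. IC50 from nonlinear sigmoidal dose-response fit.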

BaF3 [4] = assay: Inhibition of EGFR-C797S/T790M/L858R mutant expressed in mouse BaF3 cells assessed as inhibition of Akt phosphorylation at 10 to 1000 nM incubated for 6 hrs by Western blotting analysis; type: cell-based; conditions: dose 10-1000 nM; summary of the method: as §2
BaF3 [5] = assay: Inhibition of EGFR-C797S/T790M/L858R mutant in mouse BaF3 cells assessed as inhibition of S6 phosphorylation at 10 to 1000 nM incubated for 6 hrs by Western blotting analysis; type: cell-based; conditions: dose 10-1000 nM; summary of the method: as §2
PC-9 [6] = assay: Inhibition of EGFR T790M/del19 mutant in human PC-9 cells assessed as reduction in Akt phosphorylation at 10 to 1000 nM by Western blotting analysis; type: cell-based; conditions: dose 10-1000 nM
PC-9 [7] = assay: Inhibition of EGFR T790M/del19 mutant in human PC-9 cells assessed as reduction in S6 phosphorylation at 10 to 1000 nM by Western blotting analysis; type: cell-based; conditions: dose 10-1000 nM
PC-9 [8] = type: functional, organism-based; conditions: Homo sapiens, dose 75.0 mg/kg, route po, time 15.0 day
PC-9 [9] = assay: Anti-tumor activity against EGFR T790M/del19 mutant expressing gefitinib-resistant human PC-9 cells xenografted in Balb-c nu/nu mouse assessed as growth inhibition at 75 mg/kg, po administered for 42 days; type: functional, organism-based; conditions: time 42.0 day
[10] = test system: Ba/F3 EGFR-Del19/T790M/C797S; assay: Cytotoxicity against mouse Ba/F3 EGFR-Del19/T790M/C797S cells assessed as growth inhibition at 100 nM incubated for 72 hrs in presence of panitumumab by CellTiter-Glo assay; type: functional, cell-based
PC-9 [11] = assay: Anti-tumor activity against human PC-9 cells expressing EGFR-C797S/T790M/del19 mutant xenografted in Balb-c nu/nu mouse assessed as decreased tumor growth at 75 mg/kg, po administered for 60 days and measured twice weekly in presence of cetuximab; type: functional, organism-based; conditions: time 60.0 day
Summary of the method: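 PC9 EGFR-C797S/T790M/del19 xenografts in Balb-c nu/nu mice, randomized at ~200 mm³. […] Tumour volume 0.5×length×width² and body weight measured twice weekly. Survival shown by Kaplan-Meier curve. N = 6. Mann-Whitney U test on tumour volume at day 23.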

MGH121 = assay: Anti-tumor activity against human MGH121 cells expressing EGFR-C797S/T790M/del19 mutant xenografted in SCID-beige mouse assessed as tumor shrinkage at 75 mg/kg, po administered for 40 days and measured twice weekly in presence of cetuximab; type: functional, organism-based; conditions: time 40.0 day
Summary of the method: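 MGH121-res2 cells (EGFR-C797S/T790M/del19) implanted s.c. in SCID-beige mice. Randomized at mean tumour ~200 mm³. […] Tumour volume 0.5×length×width² and body weight measured twice weekly. N = 6, mean ± s.d. Mann-Whitney U test on day 42.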

[12] = Toxicity against SCID-beige mouse xenografted with human MGH121 cells expressing EGFR-C797S/T790M/del19 mutant assessed as change in body weight at 75 mg/kg, po administered for 40 days and measured twice weekly in presence of cetuximab; type: organism-based; conditions: in vivo, 960 h, time 40 day
Summary of the method: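 SCID-beige mice with subcutaneous MGH121-res2 implants were randomized to vehicle or treatment at a mean tumour volume of ~200 mm³. […] Body weight was measured twice weekly, N=6 per group.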

[13] = Toxicity against Balb-c nu/nu mouse xenografted with human PC-9 cells expressing EGFR-C797S/T790M/del19 mutant assessed as change in body weight at 75 mg/kg, po administered for 60 days and measured twice weekly in presence of cetuximab; type: organism-based; conditions: in vivo, 1440 h, time 60 day
Summary of the method: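 Balb-c nu/nu mice carried subcutaneous PC9 triple-mutant xenografts (6×10^6 cells in 1:2 Matrigel) and were randomized at ~200 mm³. […] Body weight was measured twice weekly, N=6 per arm.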

[14] = Toxicity against Balb-c nu/nu mouse xenografted with human PC-9 cells expressing EGFR-C797S/T790M/del19 mutant assessed as change in body weight at 75 mg/kg, po administered for 15 days and measured twice weekly; type: organism-based; conditions: in vivo, 360 h, time 15 day
Summary of the method: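 PC9 triple-mutant cells (6×10^6 in 100 µl 1:2 Matrigel) were implanted subcutaneously in Balb-c nu/nu mice. At a mean tumour volume of ~200 mm³, mice were randomized, excluding the top and bottom 5% by tumour size. […] Body weight was recorded twice weekly, n=6 per group, and tumours were resected on treatment day 15.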

BaF3 [15] = conditions: Mus musculus, dose 10-1000 nM
BaF3 [16] = conditions: Mus musculus, dose 10-1000 nM, time 6.0 hrs
BaF3 [17] = conditions: Mus musculus, dose 10-1000 nM, time 6.0 hrs; remark: listed apart in the source
[18] = test system: Epidermal growth factor receptor (Homo sapiens), P00533 [UNDEFINED MUTATION]; conditions: MGH121, dose 10-1000 nM
[19] = test system: Epidermal growth factor receptor (Homo sapiens), P00533 [UNDEFINED MUTATION]; conditions: PC-9, dose 10-1000 nM
PC-9 [20] = conditions: Homo sapiens, dose 75.0 mg/kg, route po, time 15.0 day
PC-9 [21] = conditions: Homo sapiens, dose 75.0 mg/kg, route po, time 60.0 day
PC-9 [22] = conditions: Homo sapiens, dose 75.0 mg/kg, route po, time 60.0 day; remark: listed apart in the source

Sequence of Epidermal growth factor receptor (Homo sapiens), P00533 [UNDEFINED MUTATION] (P00533 whole entry, looked up, change not shown): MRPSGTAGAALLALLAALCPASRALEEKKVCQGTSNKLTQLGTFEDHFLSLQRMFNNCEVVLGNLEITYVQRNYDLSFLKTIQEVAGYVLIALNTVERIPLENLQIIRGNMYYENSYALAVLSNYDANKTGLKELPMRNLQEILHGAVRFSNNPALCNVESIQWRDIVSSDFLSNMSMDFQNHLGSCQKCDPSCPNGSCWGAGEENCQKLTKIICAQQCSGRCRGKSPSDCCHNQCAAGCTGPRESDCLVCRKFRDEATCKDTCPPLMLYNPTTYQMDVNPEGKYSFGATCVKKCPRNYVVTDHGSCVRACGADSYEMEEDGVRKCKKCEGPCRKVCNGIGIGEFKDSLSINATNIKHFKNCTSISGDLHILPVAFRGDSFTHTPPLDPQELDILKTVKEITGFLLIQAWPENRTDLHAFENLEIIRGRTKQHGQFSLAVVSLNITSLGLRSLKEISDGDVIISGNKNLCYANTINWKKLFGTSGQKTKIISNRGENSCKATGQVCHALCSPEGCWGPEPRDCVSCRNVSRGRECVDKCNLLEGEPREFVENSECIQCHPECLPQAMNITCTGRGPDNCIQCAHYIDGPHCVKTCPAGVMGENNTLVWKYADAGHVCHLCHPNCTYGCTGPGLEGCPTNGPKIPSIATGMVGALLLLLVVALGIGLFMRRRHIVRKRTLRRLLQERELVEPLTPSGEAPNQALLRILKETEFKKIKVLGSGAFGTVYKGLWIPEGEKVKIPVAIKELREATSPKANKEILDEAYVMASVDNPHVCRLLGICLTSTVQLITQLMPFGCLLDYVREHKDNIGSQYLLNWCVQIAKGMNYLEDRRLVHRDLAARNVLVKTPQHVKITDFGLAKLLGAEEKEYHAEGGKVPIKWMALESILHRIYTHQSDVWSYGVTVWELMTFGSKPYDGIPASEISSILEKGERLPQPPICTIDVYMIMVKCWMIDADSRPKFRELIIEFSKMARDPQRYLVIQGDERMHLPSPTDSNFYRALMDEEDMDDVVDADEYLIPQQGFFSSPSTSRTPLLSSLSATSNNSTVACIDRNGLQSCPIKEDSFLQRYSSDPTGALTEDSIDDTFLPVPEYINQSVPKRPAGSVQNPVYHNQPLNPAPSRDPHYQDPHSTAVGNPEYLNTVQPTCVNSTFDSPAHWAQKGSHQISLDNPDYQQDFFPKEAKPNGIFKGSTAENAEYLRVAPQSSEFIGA

Structure (SMILES): COc1cc(N2CCC(N3CCN(C)CC3)CC2)ccc1Nc1ncc(Cl)c(Nc2ccccc2P(C)(C)=O)n1 [BRIGATINIB]
- inhibition (BaF3 [1]): Dose-Dependent Effect
- inhibition (BaF3 [2]): Active
- inhibition (BaF3 [3]): Active
- Activity (A549): Active
- inhibition (BaF3 [4]): Active
- inhibition (BaF3 [5]): Active
- inhibition (PC-9 [6]): Active
- inhibition (PC-9 [7]): Active
- Activity (PC-9 [8]): Active
- Activity (PC-9 [9]): Active
- growth inhibition (GI) [10]: Active
- Activity (PC-9 [11]): Active
- Activity (MGH121): Active
- Activity [12]: Non-Toxic
- Activity [13]: Non-Toxic
- Activity [14]: Non-Toxic
- inhibition (BaF3 [15]): Dose-Dependent Effect
- inhibition (BaF3 [16]): Active
- inhibition (BaF3 [17]): Active
- inhibition [18]: Active
- inhibition [19]: Active
- inhibition (PC-9 [20]): Active
- inhibition (PC-9 [21]): Active
- inhibition (PC-9 [22]): Active
